DNA FID counter-1: counter-screen for HCV NS3 helicase inhibitors: DNA intercalator displacement. DNA fluorescent intercalator displacement, fluorescence. inhibition, % at 7.9 µM. 290,000 tested, 0.17% active;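 also: 0% = vehicle and 100% = reference compound; higher means more ethidium bromide displaced from hairpin DNA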
T cruzi inh: blocks replication of Trypanosoma cruzi; T. cruzi beta-gal in NIH3T3, luminescence, 90 h; inhibition, % (test concentration not listed); 300,000 tested, 1.4% active; AID 1885;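 active = mean inhibition across valid replicates above about 55%, limit read from the data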;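 also: signal also drops with host cell toxicity which is not excluded here; 0% = plate median of DMSO wells and 100% = zero luminescence signal; higher percent means less beta-gal luminescence so fewer parasites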
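System: mouse NIH/3T3 fibroblasts infected with β-gal-expressing T. cruzi Tulahuen C4 / Input: NIH/3T3 cells, 5,000 per well / Buffer or medium: Low-serum DMEM with 2% FBS / Probe or stimulus: 5000 reporter trypomastigotes per well / Schedule: ≥90 h infection period, 3 h prior cell attachment / Measured by: GalScreen luminescence, 60 min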
MEKK3 PB1 HTS: modulators (inhibitors or enhancers) of MEK5 binding to human MEKK3 PB1 domain; 290,000 tested, 1.4% active; bead-based flow cytometry, Alexa488-MEK5 binding to MEKK3; actives lie on both sides; 0 = blocked by unlabeled MEK5, 100 = vehicle; binding response (% of control), % at 10 µM; AID 1529;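 active = binding response more than 3 SD above or below the average of its plate-row segment, actives on both sides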;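 also: Alexa488 bead fluorescence after subtracting the streptavidin-only scavenger bead signal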
Target sequence (Q99759 whole entry, looked up, the tested form may be a part): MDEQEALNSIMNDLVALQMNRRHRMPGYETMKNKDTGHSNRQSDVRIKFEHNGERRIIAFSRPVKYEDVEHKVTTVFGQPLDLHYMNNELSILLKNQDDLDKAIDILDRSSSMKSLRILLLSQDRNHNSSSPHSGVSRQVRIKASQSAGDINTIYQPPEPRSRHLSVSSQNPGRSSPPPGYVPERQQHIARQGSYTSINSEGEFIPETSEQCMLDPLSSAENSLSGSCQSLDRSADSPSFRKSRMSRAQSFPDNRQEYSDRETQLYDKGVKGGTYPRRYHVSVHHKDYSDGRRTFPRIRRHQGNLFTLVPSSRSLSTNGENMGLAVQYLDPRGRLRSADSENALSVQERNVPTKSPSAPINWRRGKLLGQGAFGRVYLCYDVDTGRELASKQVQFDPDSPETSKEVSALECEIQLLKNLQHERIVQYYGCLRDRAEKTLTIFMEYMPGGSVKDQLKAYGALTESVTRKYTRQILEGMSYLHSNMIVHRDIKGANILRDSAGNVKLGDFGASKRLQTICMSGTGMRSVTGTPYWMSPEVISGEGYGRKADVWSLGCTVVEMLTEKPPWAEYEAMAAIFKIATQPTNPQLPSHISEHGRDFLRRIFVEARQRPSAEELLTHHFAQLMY
MEKK2mut PB1 HTS: signal of MEK5 binding to mutant human MEKK2 PB1 domain; percent response, % at 10 µM; AID 1530; bead flow cytometry, Alexa488-MEK5 binding to MEKK2 mutant; 290,000 tested, 0.35% active; in the data active = percent response above about 24%, passing the limit was not always enough
NS3 helicase inh: inhibitors of Hepatitis C virus NS3 helicase. NS3 helicase DNA unwinding, Cy5 molecular beacon fluorescence. inhibition, % at 10.9 µM. 290,000 tested, 0.56% active. AID 1800;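 active = inhibition above the mean of all tested compounds plus 3 SD, set per campaign, cut at about 35% in these data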;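 also: 0% = DMSO wells and 100% = thioflavine S control wells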
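Material: hepatitis C virus NS3 helicase domain fragment enzyme; measured by: Cy5 fluorescence, 0 and 60 min reads; control set: DMSO and thioflavine S; incubation: 60 min unwinding reaction at 25 °C after ATP addition; read-out basis: % inhibition from 60/0 min fluorescence ratio, DMSO 0%, thioflavine S 100%; repeats: singlicate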
MEKK2 WT-MEK5: raises or lowers MEK5 binding to wildtype human MEKK2 PB1 domain; 290,000 tested, 1.1% active; binding response (% of control), % at 10 µM; bead flow cytometry, Alexa488-MEK5 binding to MEKK2 WT; actives lie on both sides; in the data active = binding response below about 67% or above about 130%
NS3 hel confirm: HCV NS3 helicase inhibition, confirmation assay; shares compounds with NS3 helicase inh; NS3 helicase DNA unwinding, Cy5 molecular beacon fluorescence; inhibition, % at 10.9 µM; 1,600 tested, 31% active;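 active = inhibition above the mean of all tested compounds plus 3 SD, cutoff set per campaign, cut at about 36% in these data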
DNA FID counter-2: counter-screen for HCV NS3 helicase inhibitors: DNA intercalator displacement | DNA fluorescent intercalator displacement, fluorescence | inhibition, % at 7.9 µM | 1,600 tested, 4% active | shares compounds with NS3 helicase inh;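 also: 0% = vehicle and 100% = reference compound; higher means more displacement of ethidium bromide from the DNA hairpin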
DNA FID DR: DNA intercalator displacement in dose response | shares compounds with NS3 helicase inh | IC50, µM | 120 tested, under 10 active | fluorescent intercalator displacement from DNA, fluorescence; call rule not given here
* marks the source's active call; other numbers are inactive results; . = not tested or not shown. The list is not random: actives were taken first. Their share in the collection is about 4.1%. Rule as the data show it, unless noted: active = inhibition above about 37%; inactive = the rest.

SMILES	DNA FID counter-1	T cruzi inh	MEKK3 PB1 HTS	MEKK2mut PB1 HTS	NS3 helicase inh	MEKK2 WT-MEK5	NS3 hel confirm	DNA FID counter-2	others
O=S(=O)(NCC(c1cccs1)N1CCc2ccccc2C1)c1ccccc1 (stereo not drawn)	.	19	.	.	.	.	.	.
O=c1nc(/C=C/c2cccn2-c2ccc([N+](=O)[O-])cc2)cc(C(F)(F)F)[nH]1	-4	-22	103	-8	64*	88	-4	0
CC(/C=C1\SC(=S)N(CCCC(=O)Nc2ccc(C(=O)O)c(O)c2)C1=O)=C\c1ccccc1	39*	5	98	-1	73*	107	73*	69*
CC(=O)N1CC(=O)N=C1SCC(=O)Nc1nc(-c2ccccc2)c(-c2ccccc2)s1	-36	19	103	2	6	103	.	.
COCC(C)n1c(C)cc(C(=O)COC(=O)CN=C2NS(=O)(=O)c3ccccc32)c1C (stereo not drawn)	-13	-4	96	-2	-10	98	.	.
Cc1ccc(S(=O)(=O)NCCCCCC(=O)NCCc2ccccc2)cc1	-26	-1	105	7	43*	108	-11	-28
Cc1oc2c(c(C)cc3oc(=O)c(CC(=O)N[C@@H](CC(C)C)C(=O)O)c(C)c32)c1C	-50	-14	109	10	47*	101	24	-35
CCOC(=O)c1cc2c(C)n(-c3ccc(OCC)cc3)c(C)c2ccc1=O	-17	22	97	-4	55*	98	-12	-9
O=C1S/C(=C\C=C\c2ccco2)C(=O)N1c1ccccc1	-12	0	97	8	49*	98	45*	34
COc1cc(/C=N/NC(=O)[C@H](Cc2c[nH]c3ccccc23)NC(=O)OCC(C)C)cc([N+](=O)[O-])c1O	-24	6	108	-2	50*	101	59*	-14
Cc1nc(NC(=O)C2CCCC2)sc1Cc1ccc2c(c1)OCO2	-8	7	107	1	-19	109	.	.
Cc1nc(-c2ccc(-n3nncc3-c3ccco3)cc2)cs1	-39	6	104	5	56*	99	-17	-22
CSc1ccc(CC(=O)N2CCC(n3nccc3NC(=O)C3CC3)CC2)cc1	-17	-6	99	-1	-6	99	.	.
CC1CCCCC1NC(=O)COC(=O)c1c2c(nc3ccccc13)/C(=C/c1ccco1)CC2 (stereo not drawn)	-12	-7	98	-2	47*	90	97*	1	DNA FID DR=>79
Cc1cc(S(=O)(=O)c2ccc([N+](=O)[O-])cn2)ccc1Br	.	15	.	.	.	.	.	.
O=[N+]([O-])c1cc(CN2CCCC2)c2cccnc2c1O	-7	.	99	0	25	101	.	.
CCC1C(=O)NCCN1C(=O)c1ccc(OC)c(OC2CCN(C(C)=O)CC2)c1 (stereo not drawn)	-8	-11	104	5	-4	109	.	.
O=C1CC(=O)c2c1cccc2[N+](=O)[O-]	-8	.	99	-4	37*	91	90*	16
Oc1ccc(/C=N/N(Cc2ccccc2)c2ccccc2)c(O)c1O	-29	0	96	-12	71*	81	-13	22
Cc1ccc(C(=O)C2=C(O)C(=O)N(Cc3ccco3)C2c2cccc(Cl)c2)o1 (stereo not drawn)	-50	-2	101	7	74*	106	71*	-29	DNA FID DR=>79
COc1cc2cc3c(N)c(C(=O)Nc4sc(C)c(C)c4C#N)sc3nc2cc1OC	-3	-42	88	-6	37*	91	50*	-14	DNA FID DR=>79
Cc1nn(-c2ccccc2)c(N2CCCC2)c1/C=N/NC(=O)c1cc(-c2ccccn2)nc2ccccc12	-14	4	103	14	-5	112	.	.
CCCCC(=O)NC(=S)Nc1ccc(Cl)c(C(=O)O)c1	-4	-7	104	2	8	100	.	.
CCOC(=O)c1c(C)oc2c1cc(O)c1ccccc12	-4	-11	94	0	11	94	.	.
COc1cccc(/C=C2/C(=O)NN(c3ccc(F)cc3)C2=O)c1	-17	-2	105	3	48*	103	16	14
SMILES	DNA FID counter-1	T cruzi inh	MEKK3 PB1 HTS	MEKK2mut PB1 HTS	NS3 helicase inh	MEKK2 WT-MEK5	NS3 hel confirm	DNA FID counter-2	others
CCOC(=O)CC(=O)CSc1ccc2nnc(-c3cccc(F)c3)n2n1	-15	-12	86	-8	27	90	.	.
O=C1c2ccc([N+](=O)[O-])cc2NC(c2ccco2)N1/N=C/c1ccco1 (stereo not drawn)	-3	6	105	-1	42*	107	-5	21
Cc1c(Cl)c(C(F)F)nn1CC(=O)NC1C(=O)N2C(C(=O)O)=C(CSc3nnnn3C)CSC12 (stereo not drawn)	-26	-9	102	-1	38*	101	32	-2
COc1ccccc1N1CCN(C(=O)CSc2nc(C)c(Cc3ccccc3)c(=O)[nH]2)CC1	-9	2	93	0	41*	94	-18	-43
Cc1cc2nc3ccc(=[N+](C)C)cc-3sc2cc1N	104*	69*	75	-20	58*	59	78*	107*
CCC(Sc1nc2ncccc2[nH]1)C(=O)NCCc1ccccc1 (stereo not drawn)	-14	-4	101	3	-3	101	.	.
Cc1ccc(/C=C2/SC(=S)N(c3ccc(S(=O)(=O)Nc4nccs4)cc3)C2=O)cc1	-17	-6	101	0	21	96	.	.
CCN1C(=O)/C(=C/C=C2/Sc3ccccc3N2CCO)SC1=S	-3	0	74	-7	-6	71	.	.
O=c1c2ccccc2sc2nc(C3CCCCC3)n(Cc3ccco3)c(=O)c12	-32	8	.	.	40*	.	27	-9
COc1ccc(/C=C/C(=O)C(C(N)=O)=C2SCCS2)cc1	1	10	92	-9	-14	93	.	.
c1ccc(Nc2c3c(nc4ccccc24)CCC3)cc1	12	32	101	2	-2	115	.	.
NC(=O)CC(NC(=O)c1cccc(Br)c1)c1ccc(N2CCCCCC2)c([N+](=O)[O-])c1 (stereo not drawn)	-24	-8	100	-6	5	96	.	.
